Experimental data taken from ChEMBL document CHEMBL3259666, “Discovery of a neuroprotective chemical, (S)-N-(3-(3,6-dibromo-9H-carbazol-9-yl)-2-fluoropropyl)-6-methoxypyridin-2-amine [(-)-P7C3-S243], with improved druglike properties” (J Med Chem, 2014).
The source made the active and inactive calls. The calls are words filed in the database; no cut-off is given here.

Key:
[1] = system: Mus musculus; assay: Neuroprotective activity in wild type C57BL/J6 mouse assessed as survival of newborn hippocampal neurons at 10 uM, icv administered for 7 days by BrdU staining-based immunohistochemical analysis relative to vehicle-treated control; format: functional, organism-based
Method in brief: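 Adult (12 week old) C57BL/J6 mice, environmentally deprived; compound infused via osmotic minipump into left lateral ventricle at 0.5 μL/h for 7 days. BrdU IP 50 mg kg–1 day–1 for 6 days during infusion; perfusion 24 h after last BrdU. BrdU+ cells in SGZ/dentate gyrus of contralateral hemisphere counted in every fifth 40 μm section, normalized to dentate gyrus volume; mean ± SEM.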

[2] = Half life in mouse at 20 mg/kg, ip by HPLC/MS/MS analysis; format: ADME, organism-based; design: dose 20 mg/kg, route intraperitoneal; conditions: in vivo
Method in brief: (§1)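 Mouse PK. Compound formulated in 5% DMSO/10% cremophor EL/85% D5W (pH 7.2) and given IV, IP or by oral gavage. Mice killed at varying times with CO2. Citrated plasma and PBS brain homogenate (3-fold volume) were protein-precipitated with acetonitrile containing 0.15% formic acid and analysed by HPLC/MS/MS against spiked blank standards. Noncompartmental analysis was used, with F = (AUCoral/AUCIV)×(DoseIV/Doseoral)×100%. Values are mean ± SEM.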

[3] = system: Liver; assay: Half life in mouse liver microsomes; format: ADME
[4] = system: Hepatocyte; assay: Half life in mouse hepatocytes; format: ADME, cell-based
[5] = system: Liver microsome; assay: Half life in rat liver microsomes; format: ADME
[6] = system: Brain; assay: AUC in mouse brain at 10 mg/kg, ip by HPLC/MS/MS analysis; format: ADME, organism-based; design: dose 10 mg/kg, route intraperitoneal; conditions: in vivo; method in brief: as §1
[7] = system: Brain; assay: Bioavailability in mouse brain at 10 mg/kg, ip by HPLC/MS/MS analysis; format: ADME, organism-based; conditions: in vivo; method in brief: as §1
[8] = system: Mus musculus; assay: Neuroprotective activity in substantia nigra of C57Bl/6 mouse neurogenesis model assessed as protection from MPTP-induced cell death in mature neurons at 1 mg/kg/day, ip bid administered for 21 days by immunohistochemical analysis relative to vehicle-treated control; format: functional, organism-based
Method in brief: (§2)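 MPTP model in adult male C57Bl/6 mice, individually housed 1 week. MPTP free base 30 mg/kg/day IP for 5 days. From day 6 (24 h after the last MPTP dose), compound or vehicle given IP twice daily for 21 days. Mice were then perfused with 4% paraformaldehyde. SNc sectioned at 30 μm intervals and every fourth section stained for TH (DAB, hematoxylin counterstain). TH+ cells counted blinded; mean ± SEM, compared with vehicle + MPTP.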

[9] = system: Mus musculus; assay: Neuroprotective activity in substantia nigra of C57Bl/6 mouse neurogenesis model assessed as protection from MPTP-induced cell death in mature neurons at 10 mg/kg/day, ip bid administered for 21 days by immunohistochemical analysis relative to vehicle-treated control; format: functional; conditions: route intraperitoneal; method in brief: as §2
[10] = Half life in mouse at 20 mg/kg, po by HPLC/MS/MS analysis; format: ADME, organism-based; design: dose 20 mg/kg, route oral; conditions: in vivo; method in brief: as §1
[11] = system: Brain; assay: AUC in mouse brain at 10 mg/kg, iv by HPLC/MS/MS analysis; format: ADME, organism-based; design: dose 10 mg/kg, route intravenous; conditions: in vivo; method in brief: as §1
[12] = system: Plasma; assay: Bioavailability in mouse plasma at 10 mg/kg, ip by HPLC/MS/MS analysis; format: ADME, organism-based; conditions: in vivo; method in brief: as §1
[13] = system: Mus musculus; assay: Neuroprotective activity in wild type C57BL/J6 mouse assessed as survival of newborn hippocampal neurons at 10 uM, icv administered for 7 days by BrdU staining-based microscopy relative to vehicle-treated control; format: functional, organism-based
Method in brief: (§3)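 Adult (12-week) wild-type C57BL/J6 mice. Compound infused ICV into the left lateral ventricle by osmotic minipump at 0.5 μL/h for 7 days, with BrdU 50 mg/kg/day IP for 6 days. Perfused 24 h after the last BrdU dose. BrdU antigen unmasked (formamide/SSC at 65 °C, then 2 M HCl); anti-BrdU staining. BrdU+ cells in the contralateral dentate gyrus SGZ counted in every fifth 40 μm section and normalised to dentate gyrus volume.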

[14] = system: Brain; assay: Bioavailability in mouse brain at 20 mg/kg, po by HPLC/MS/MS analysis; format: ADME, organism-based; conditions: in vivo; method in brief: as §1
[15] = system: Mus musculus; assay: Toxicity in C57Bl/6 mouse assessed as effect on weight up to 10 mg/kg/day, ip bid administered for 21 days; format: organism-based; design: route intraperitoneal; conditions: in vivo, 504 h
[16] = system: Brain; assay: AUC in mouse brain at 20 mg/kg, po by HPLC/MS/MS analysis; format: ADME, organism-based; design: dose 20 mg/kg, route oral; conditions: in vivo; method in brief: as §1
[17] = system: Liver microsome; assay: Half life in human liver microsomes; format: ADME
[18] = Half life in mouse at 10 mg/kg, ip by HPLC/MS/MS analysis; format: ADME, organism-based; design: dose 10 mg/kg, route intraperitoneal; conditions: in vivo; method in brief: as §1
[19] = system: Mus musculus; assay: Toxicity in C57Bl/6 mouse assessed as effect on appearance up to 10 mg/kg/day, ip bid administered for 21 days; format: organism-based; design: route intraperitoneal; conditions: in vivo, 504 h
[20] = system: Liver microsome; assay: Half life in dog liver microsomes; format: ADME, Canis lupus familiaris
[21] = system: Brain; assay: Bioavailability in mouse brain at 20 mg/kg, ip by HPLC/MS/MS analysis; format: ADME, organism-based; conditions: in vivo; method in brief: as §1
[22] = Half life in monkey liver microsomes; format: ADME, Macaca mulatta; conditions: rhesus monkey
[23] = system: Brain; assay: AUC in mouse brain at 20 mg/kg, ip by HPLC/MS/MS analysis; format: ADME, organism-based; design: dose 20 mg/kg, route intraperitoneal; conditions: in vivo; method in brief: as §1
[24] = system: Mus musculus; assay: Neuroprotective activity in wild type C57BL/J6 mouse assessed as survival of newborn hippocampal neurons at 0.1 to 10 uM, icv administered for 7 days by BrdU staining-based microscopy relative to vehicle-treated control; format: functional, organism-based; method in brief: as §3
[25] = system: Mus musculus; assay: Neuroprotective activity in wild type C57BL/J6 mouse assessed as survival of newborn hippocampal neurons at 1 to 10 mg/kg/day, ip bid administered for 7 days by BrdU staining-based immunohistochemical analysis relative to vehicle-treated control; format: functional, organism-based
Method in brief: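 Adult (12-week) wild-type C57BL/J6 mice. Compound given IP twice daily for 7 days, with BrdU 50 mg/kg/day IP. Perfused with 4% paraformaldehyde 24 h after the last BrdU dose. Anti-BrdU immunostaining after formamide/HCl unmasking. BrdU+ cells in the dentate gyrus SGZ counted in every fifth 40 μm section and normalised to dentate gyrus volume; mean ± SEM.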

[26] = system: Plasma; assay: Bioavailability in mouse plasma at 20 mg/kg, po by HPLC/MS/MS analysis; format: ADME, organism-based; conditions: in vivo; method in brief: as §1
[27] = system: Mus musculus; assay: Toxicity in C57Bl/6 mouse assessed as effect on behavior up to 10 mg/kg/day, ip bid administered for 21 days; format: organism-based; design: route intraperitoneal; conditions: in vivo, 504 h
[28] = system: Plasma; assay: Bioavailability in mouse plasma at 20 mg/kg, ip by HPLC/MS/MS analysis; format: ADME, organism-based; conditions: in vivo; method in brief: as §1
[29] = Half life in mouse at 10 mg/kg, iv by HPLC/MS/MS analysis; format: ADME, organism-based; design: dose 10 mg/kg, route intravenous; conditions: in vivo; method in brief: as §1

SMILES: COc1cccc(NCC(O)Cn2c3ccc(Br)cc3c3cc(Br)ccc32)n1 (stereo not drawn)
- Activity [1]: Active

SMILES: NCC(O)Cn1c2ccc(Br)cc2c2cc(Br)ccc21 (stereo not drawn)
- Activity [1]: Active

SMILES: [N-]=[N+]=NCC(F)Cn1c2ccc(Br)cc2c2cc(Br)ccc21 (stereo not drawn)
- Activity [1]: inactive

SMILES: NCC(F)Cn1c2ccc(Br)cc2c2cc(Br)ccc21 (stereo not drawn)
- Activity [1]: Active

SMILES: COc1cccc(NCC(F)Cn2c3ccc(Br)cc3c3cc(Br)ccc32)n1 (racemic)
- Activity [1]: Active
- half-life [2]: 15 h
- t1/2 [3]: 0.817 h
- t1/2 [4]: > 4 h
- t1/2 [5]: > 4 h
- AUC [6]: 189 µg·min/g
- F [7]: 28%
- Activity [8]: Active
- Activity [9]: 85%
- half-life [10]: 9.6 h
- AUC [11]: 671 µg·min/g
- F [12]: 66%
- Activity [13]: Active
- F [14]: 29%
- Activity [15]: Non-toxic
- AUC [16]: 388 µg·min/g
- t1/2 [17]: 1.95 h
- half-life [18]: > 24 h
- Activity [19]: Non-toxic
- t1/2 [20]: 0.75 h
- F [21]: 48%
- t1/2 [22]: 1.35 h
- AUC [23]: 319 µg·min/g
- Activity [24]: Active
- Activity [25]: Active
- F [26]: 38%
- Activity [27]: Non-toxic
- F [28]: 90%
- half-life [29]: 7.4 h
